System: Brassica napus
Assay: Postemergence herbicidal activity against Brassica napus (oilseed rape) under greenhouse condition at 18.75 g/ha applied after expansion of true leaf
Type: functional
How it was run: (§1)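 Seeds sown in 6-cm-diameter boxes of artificial mixed soil. Boxes were kept under plastic film until emergence to hold moisture, and plants were grown in a greenhouse. Above-ground fresh weight was weighed 10 days after treatment. Control efficiency is reported as percent inhibition.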

| Structure (SMILES) | Activity |
| --- | --- |
| CCOCCOC(=O)/C(C#N)=C(\NCc1cnc(Cl)s1)C(C)C | 15% |

System: Brassica napus
Assay: Postemergence herbicidal activity against Brassica napus (oilseed rape) under greenhouse condition at 187.5 g/ha applied after expansion of true leaf
Type: functional
How it was run: as §1

| Structure (SMILES) | Activity |
| --- | --- |
| CCOCCOC(=O)/C(C#N)=C(\NCc1cnc(Cl)s1)C(C)C | 100% |
| CCOCCOC(=O)/C(C#N)=C(\NCc1cnc(Cl)s1)SC | 48% |
| CCOCCOC(=O)/C(C#N)=C(/CC)NCc1cnc(Cl)s1 | 29% |
| CCOCCOC(=O)/C(C#N)=C(/C)NCc1cnc(Cl)s1 | 39% |

System: Brassica napus
Assay: Postemergence herbicidal activity against Brassica napus (oilseed rape) under greenhouse condition at 150 g/ha applied after expansion of true leaf
Type: functional
How it was run: as §1

| Structure (SMILES) | Activity |
| --- | --- |
| CCOCCOC(=O)/C(C#N)=C(\NCc1cnc(Cl)s1)C(C)C | 100% |

System: Amaranthus retroflexus
Assay: (§2) Post-emergence herbicidal activity against Amaranthus retroflexus under greenhouse condition at […] applied after expansion of true leaf
Type: functional
How it was run: as §1

| Structure (SMILES) | Activity |
| --- | --- |
| CCOCCOC(=O)/C(C#N)=C(\NCc1cnc(Cl)s1)C(C)C | 67% |
| CCOCCOC(=O)/C(C#N)=C(\NCc1cnc(Cl)s1)SC | 41% |
| CCOCCOC(=O)/C(C#N)=C(/CC)NCc1cnc(Cl)s1 | 42% |
| CCOCCOC(=O)/C(C#N)=C(/C)NCc1cnc(Cl)s1 | 73% |

System: Amaranthus retroflexus
Assay: Pre-emergence herbicidal activity against Amaranthus retroflexus under greenhouse condition at 1.5 kg/ha applied immediately after seed planting
Type: functional
How it was run: as §1

| Structure (SMILES) | Activity |
| --- | --- |
| CCOCCOC(=O)/C(C#N)=C(\NCc1cnc(Cl)s1)C(C)C | 54% |
| COCCOC(=O)/C(C#N)=C(/C)NCc1cnc(Cl)s1 | 45% |
| CCOCCOC(=O)/C(C#N)=C(\NCc1cnc(Cl)s1)SC | 76% |
| CCOCCOC(=O)/C(C#N)=C(/CC)NCc1cnc(Cl)s1 | 70% |
| CCOCCOC(=O)/C(C#N)=C(/C)NCc1cnc(Cl)s1 | 87% |
| CCOCCOC(=O)/C(C#N)=C(\NCc1ccc(Cl)cc1)C(C)C | 52% |

System: Brassica napus
Assay: Postemergence herbicidal activity against Brassica napus (oilseed rape) under greenhouse condition at 375 g/ha applied after expansion of true leaf
Type: functional
How it was run: as §1

| Structure (SMILES) | Activity |
| --- | --- |
| CCOCCOC(=O)/C(C#N)=C(\NCc1cnc(Cl)s1)C(C)C | 100% |
| CCOCCOC(=O)/C(C#N)=C(\NCc1cnc(Cl)s1)SC | 57% |
| CCOCCOC(=O)/C(C#N)=C(/CC)NCc1cnc(Cl)s1 | 60% |
| CCOCCOC(=O)/C(C#N)=C(/C)NCc1cnc(Cl)s1 | 59% |

System: Amaranthus retroflexus
Assay: as §2
Type: functional
How it was run: as §1

| Structure (SMILES) | Activity |
| --- | --- |
| CCOCCOC(=O)/C(C#N)=C(\NCc1cnc(Cl)s1)C(C)C | 81% |
| CCOCCOC(=O)/C(C#N)=C(\NCc1cnc(Cl)s1)SC | 48% |
| CCOCCOC(=O)/C(C#N)=C(/CC)NCc1cnc(Cl)s1 | 50% |
| CCOCCOC(=O)/C(C#N)=C(/C)NCc1cnc(Cl)s1 | 78% |

System: Brassica napus
Assay: Postemergence herbicidal activity against Brassica napus (oilseed rape) under greenhouse condition at 37.5 g/ha applied after expansion of true leaf
Type: functional
How it was run: as §1

| Structure (SMILES) | Activity |
| --- | --- |
| CCOCCOC(=O)/C(C#N)=C(\NCc1cnc(Cl)s1)C(C)C | 52% |

System: Brassica napus
Assay: Postemergence herbicidal activity against Brassica napus (oilseed rape) under greenhouse condition at 750 g/ha applied after expansion of true leaf
Type: functional
How it was run: as §1

| Structure (SMILES) | Activity |
| --- | --- |
| CCOCCOC(=O)/C(C#N)=C(\NCc1cnc(Cl)s1)C(C)C | 100% |
| CCOCCOC(=O)/C(C#N)=C(\NCc1cnc(Cl)s1)SC | 100% |
| CCOCCOC(=O)/C(C#N)=C(/CC)NCc1cnc(Cl)s1 | 69% |
| CCOCCOC(=O)/C(C#N)=C(/C)NCc1cnc(Cl)s1 | 96% |

System: Amaranthus retroflexus
Assay: Post-emergence herbicidal activity against Amaranthus retroflexus under greenhouse condition at 750 g/ha applied after expansion of true leaf
Type: functional
How it was run: as §1

| Structure (SMILES) | Activity |
| --- | --- |
| CCOCCOC(=O)/C(C#N)=C(\NCc1cnc(Cl)s1)C(C)C | 100% |
| CCOCCOC(=O)/C(C#N)=C(\NCc1cnc(Cl)s1)SC | 91% |
| CCOCCOC(=O)/C(C#N)=C(/CC)NCc1cnc(Cl)s1 | 57% |
| CCOCCOC(=O)/C(C#N)=C(/C)NCc1cnc(Cl)s1 | 98% |

System: Brassica napus
Assay: Postemergence herbicidal activity against Brassica napus (oilseed rape) under greenhouse condition at 300 g/ha applied after expansion of true leaf
Type: functional
How it was run: as §1

| Structure (SMILES) | Activity |
| --- | --- |
| CCOCCOC(=O)/C(C#N)=C(\NCc1cnc(Cl)s1)C(C)C | 100% |

System: Brassica napus
Assay: Postemergence herbicidal activity against Brassica napus (oilseed rape) under greenhouse condition at 1.5 kg/ha applied after expansion of true leaf
Type: functional
How it was run: as §1

| Structure (SMILES) | Activity |
| --- | --- |
| CCOCCOC(=O)/C(C#N)=C(\NCc1cnc(Cl)s1)C(C)C | 100% |
| COCCOC(=O)/C(C#N)=C(/C)NCc1cnc(Cl)s1 | 100% |
| CCOCCOC(=O)/C(C#N)=C(\NCc1cnc(Cl)s1)SC | 100% |
| CCOCCOC(=O)/C(C#N)=C(/CC)NCc1cnc(Cl)s1 | 100% |
| CCOCCOC(=O)/C(C#N)=C(/C)NCc1cnc(Cl)s1 | 95% |
| CCOCCOC(=O)/C(C#N)=C(\NCc1ccc(Cl)cc1)C(C)C | 96% |

System: Medicago sativa
Assay: Preemergence herbicidal activity against Medicago sativa (alfalfa) under greenhouse condition at 1.5 kg/ha applied immediately after seed planting
Type: functional
How it was run: as §1

| Structure (SMILES) | Activity |
| --- | --- |
| CCOCCOC(=O)/C(C#N)=C(\NCc1cnc(Cl)s1)C(C)C | 16% |
| COCCOC(=O)/C(C#N)=C(/C)NCc1cnc(Cl)s1 | 0% |
| CCOCCOC(=O)/C(C#N)=C(\NCc1cnc(Cl)s1)SC | 28% |
| CCOCCOC(=O)/C(C#N)=C(/CC)NCc1cnc(Cl)s1 | 46% |
| CCOCCOC(=O)/C(C#N)=C(/C)NCc1cnc(Cl)s1 | 47% |
| CCOCCOC(=O)/C(C#N)=C(\NCc1ccc(Cl)cc1)C(C)C | 0% |

System: Brassica napus
Assay: Preemergence herbicidal activity against Brassica napus (oilseed rape) under greenhouse condition at 1.5 kg/ha applied immediately after seed planting
Type: functional
How it was run: as §1

| Structure (SMILES) | Activity |
| --- | --- |
| CCOCCOC(=O)/C(C#N)=C(\NCc1cnc(Cl)s1)C(C)C | 96% |
| COCCOC(=O)/C(C#N)=C(/C)NCc1cnc(Cl)s1 | 78% |
| CCOCCOC(=O)/C(C#N)=C(\NCc1cnc(Cl)s1)SC | 40% |
| CCOCCOC(=O)/C(C#N)=C(/CC)NCc1cnc(Cl)s1 | 91% |
| CCOCCOC(=O)/C(C#N)=C(/C)NCc1cnc(Cl)s1 | 93% |
| CCOCCOC(=O)/C(C#N)=C(\NCc1ccc(Cl)cc1)C(C)C | 0% |

System: Medicago sativa
Assay: Postemergence herbicidal activity against Medicago sativa (alfalfa) under greenhouse condition at 1.5 kg/ha applied after expansion of true leaf
Type: functional
How it was run: as §1

| Structure (SMILES) | Activity |
| --- | --- |
| CCOCCOC(=O)/C(C#N)=C(\NCc1cnc(Cl)s1)C(C)C | 19% |
| COCCOC(=O)/C(C#N)=C(/C)NCc1cnc(Cl)s1 | 26% |
| CCOCCOC(=O)/C(C#N)=C(\NCc1cnc(Cl)s1)SC | 49% |
| CCOCCOC(=O)/C(C#N)=C(/CC)NCc1cnc(Cl)s1 | 70% |
| CCOCCOC(=O)/C(C#N)=C(/C)NCc1cnc(Cl)s1 | 94% |
| CCOCCOC(=O)/C(C#N)=C(\NCc1ccc(Cl)cc1)C(C)C | 28% |

System: Brassica napus
Assay: Postemergence herbicidal activity against Brassica napus (oilseed rape) under greenhouse condition at 75 g/ha applied after expansion of true leaf
Type: functional
How it was run: as §1

| Structure (SMILES) | Activity |
| --- | --- |
| CCOCCOC(=O)/C(C#N)=C(\NCc1cnc(Cl)s1)C(C)C | 98% |

System: Amaranthus retroflexus
Assay: Post-emergence herbicidal activity against Amaranthus retroflexus under greenhouse condition at 1.5 kg/ha applied after expansion of true leaf
Type: functional
How it was run: as §1

| Structure (SMILES) | Activity |
| --- | --- |
| CCOCCOC(=O)/C(C#N)=C(\NCc1cnc(Cl)s1)C(C)C | 96% |
| COCCOC(=O)/C(C#N)=C(/C)NCc1cnc(Cl)s1 | 81% |
| CCOCCOC(=O)/C(C#N)=C(\NCc1cnc(Cl)s1)SC | 78% |
| CCOCCOC(=O)/C(C#N)=C(/CC)NCc1cnc(Cl)s1 | 83% |
| CCOCCOC(=O)/C(C#N)=C(/C)NCc1cnc(Cl)s1 | 100% |
| CCOCCOC(=O)/C(C#N)=C(\NCc1ccc(Cl)cc1)C(C)C | 94% |
